Active and inactive are the calls of the source. No cut-off for these calls is given here.
Experiments:
RAW264.7 [1] = assay: Antiinflammatory activity against mouse RAW264.7 cells assessed as LPS-induced nitrate production at 10 uM treated 30 mins before LPS challenge measured after 24 hrs by Griess reagent method relative to control
N2a [2] = assay: Antiamyloidogenic activity in mouse N2A cells transfected with human APP Swedish mutant assessed as amyloid beta (1 to 42) level at 1 uM after 24 hrs by ELISA relative to control
[3] = Cytotoxicity against mouse RAW264.7 cells assessed as cell viability at 10 uM after 24 hrs by MTT assay relative to control; format: cell-based; conditions: read-out: Activity
Outline: (§1)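 RAW 264.7 cells given 0.5 mg/ml MTT in medium for 4 h, washed with PBS; formazan dissolved in DMSO, shaken 30 min, absorbance read at 570 nm against a 630 nm reference. Viability expressed relative to DMSO control.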

RAW264.7 [4] = assay: Antiinflammatory activity against mouse RAW264.7 cells assessed as LPS-induced nitrate production at 100 uM treated 30 mins before LPS challenge measured after 24 hrs by Griess reagent method relative to control
[5] = Cytotoxicity against mouse RAW264.7 cells assessed as cell viability at 100 uM after 24 hrs by MTT assay relative to control; format: cell-based; conditions: read-out: Activity
Outline: as §1

N2a [6] = assay: Antiamyloidogenic activity in mouse N2A cells transfected with human APP Swedish mutant assessed as reduction of amyloid beta (1 to 42) level at 0.5 uM after 24 hrs by ELISA; format: functional, cell-based
Outline: (§2)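 N2a/APPsw cells (25 × 10⁴/well, plated 24 h prior) washed with PBS and treated with drug in DMEM with 0.2 % FBS for 24 h. Supernatant got NaN₃ (0.01 % final) and protease inhibitors, was centrifuged, and Aβ1–42 was measured by human sandwich ELISA. Values normalized to DMSO vehicle; mean and s.e.m., at least 4 experiments on separate passages.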

N2a (Mus musculus) = assay: Cytotoxicity against mouse N2a/APPsw cells assessed as cell viability at 1 uM after 24 hrs by MTT assay relative to control
N2a [7] = assay: Antiamyloidogenic activity in mouse N2A cells transfected with human APP Swedish mutant assessed as increase of amyloid beta (1 to 42) level at 100 uM after 24 hrs by ELISA; format: functional, cell-based
N2a [8] = assay: Antiamyloidogenic activity in mouse N2A cells transfected with human APP Swedish mutant assessed as increase of amyloid beta (1 to 40) level at 100 uM after 24 hrs by ELISA; format: functional, cell-based
N2a [9] = assay: Antiamyloidogenic activity in mouse N2A cells transfected with human APP Swedish mutant assessed as increase of amyloid beta (1 to 42)/(1 to 40) ratio at 100 uM after 24 hrs by ELISA; format: functional, cell-based
N2a [10] = assay: Antiamyloidogenic activity in mouse N2A cells transfected with human APP Swedish mutant assessed as increase of amyloid beta (1 to 38) level at 10 uM after 24 hrs by ELISA; format: functional, cell-based; conditions: in the assay text read “immunoprecipitation MALDI-TOF” for “ELISA”
Outline: (§3)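 N2a cells stably expressing Swedish-mutant human APP, 1 × 10⁶ cells/well, drug-treated 24 h in DMEM with 0.2 % FBS without G418. Conditioned media got NaN₃, protease inhibitors and a ~1 ng/mL Aβ1–43 internal standard, then biotinylated 4G8/6E10 immunoprecipitation and linear-positive MALDI-TOF. Peak heights were normalized to Aβ1–43, then to DMSO control.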

N2a [11] = assay: Antiamyloidogenic activity in mouse N2A cells transfected with human APP Swedish mutant assessed as reduction of amyloid beta (1 to 42) level at 10 uM after 24 hrs by ELISA; format: functional, cell-based
Outline: as §2

N2a [12] = assay: Antiamyloidogenic activity in mouse N2A cells transfected with human APP Swedish mutant assessed as increase of amyloid beta (1 to 37) level at 10 uM after 24 hrs by ELISA; format: functional, cell-based; conditions: in the assay text read “immunoprecipitation MALDI-TOF” for “ELISA”
Outline: as §3

Row | Compound | level, % of control at 10 µM (RAW264.7 [1]) | level, % of control at 1 µM (N2a [2]) | viability at 24 h, 10 µM [3] | viability at 24 h, 1 µM (N2a (Mus musculus)) | further results
1 | CCNC(=O)CC1=C/C(=C/c2ccc(SC)cc2)c2ccc(F)cc21 | 80.4% | 95.7% | 104% |  | 
2 | O=C(OCCO[N+](=O)[O-])C1(c2ccc(-c3ccc(Cl)c(Cl)c3)c(F)c2)CC1 |  |  |  |  | level, % of control at 100 µM (RAW264.7 [4]): 40%; viability at 24 h, 100 µM [5]: 135%
3 | O=C(OCCBr)C1(c2ccc(-c3ccc(C(F)(F)F)cc3)c(F)c2)CC1 |  |  |  |  | level, % of control at 100 µM (RAW264.7 [4]): 14.7%; viability at 24 h, 100 µM [5]: 113%
4 | O=C(OCCO[N+](=O)[O-])C1(c2ccc(-c3ccccc3)c(F)c2)CC1 |  |  |  |  | inhibition (N2a [6]): Active; level, % of control at 100 µM (RAW264.7 [4]): 47.3%; viability at 24 h, 100 µM [5]: 113%
5 | O=C(O)C1(c2ccc(-c3ccccc3)c(F)c2)CC1 |  | 69.5% |  | 103% | level, % of control at 100 µM (RAW264.7 [4]): 60.7%; viability at 24 h, 100 µM [5]: 101%
6 | CSc1ccc(/C=C2/C=C(CC(=O)NCc3ccccc3)c3cc(F)ccc32)cc1 | 58.4% | 94.5% | 100% |  | 
7 | O=C(OCCBr)C1(c2ccc(-c3ccccc3)c(F)c2)CC1 |  |  |  |  | level, % of control at 100 µM (RAW264.7 [4]): 18.9%; viability at 24 h, 100 µM [5]: 109%
8 | COc1ccc2c(c1)c(CC(=O)Nc1ccc(Cl)cc1)c(C)n2C(=O)c1ccc(Cl)cc1 | 68.6% | 295% | 92.2% |  | 
9 | CSc1ccc(/C=C2/C(C)=C(CC(=O)O)c3cc(F)ccc32)cc1 [SULINDAC SULFIDE] |  | 82.6% |  |  | 
10 | COc1ccc2c(c1)c(CC(=O)O)cn2C(=O)c1ccc(Cl)cc1 | 65.9% | 102% | 97.9% |  | 
11 | CCC(C#N)(CC)c1ccc(-c2cccc3ccccc23)c(F)c1 | 91.3% | 105% | 107% | 91.6% | 
12 | O=C(OCCBr)C1(c2ccc(-c3ccc(Cl)c(Cl)c3)c(F)c2)CC1 |  |  |  |  | Activity (N2a [7]): Active; Activity (N2a [8]): Active; Activity (N2a [9]): Active; level, % of control at 100 µM (RAW264.7 [4]): 27.8%; viability at 24 h, 100 µM [5]: 114%
13 | O=C(O)C(O)c1ccc(-c2ccccc2)c(F)c1 (stereo not given) | 59% | 82.5% | 89.1% | 101% | 
14 | NC(=O)C(F)c1ccc(-c2ccc(F)cc2)c(F)c1 (stereo not given) | 74.7% |  | 90.6% | 69.1% | 
15 | O=C(O)C(O)c1ccc(-c2ccc(F)cc2)c(F)c1 (stereo not given) | 76.3% | 106% | 102% | 99.7% | 
16 | CC(F)(C(=O)O)c1ccc(-c2ccccc2)c(F)c1 (stereo not given) | 80.8% | 98.8% | 99.7% | 101% | 
17 | O=C(O)C1(c2ccc(-c3ccc(C(F)(F)F)cc3)c(F)c2)CC1 |  | 99.3% |  | 97.2% | level, % of control at 100 µM (RAW264.7 [4]): 62.4%; viability at 24 h, 100 µM [5]: 102%
18 | C[S+]([O-])c1ccc(/C=C2/C=C(CC(=O)O)c3cc(F)ccc32)cc1 (stereo not given) | 91.6% | 95% | 104% |  | 

Row | Compound | level, % of control at 10 µM (RAW264.7 [1]) | level, % of control at 1 µM (N2a [2]) | viability at 24 h, 10 µM [3] | viability at 24 h, 1 µM (N2a (Mus musculus)) | further results
19 | N#CC(F)c1ccc(-c2ccccc2)c(F)c1 (stereo not given) |  | 65.6% |  | 93.1% | 
20 | CCC(CC)(C(=O)O)c1ccc(-c2ccccc2)c(F)c1 |  | 124% |  | 95.5% | 
21 | O=C(O)C1(c2ccc(-c3ccc(F)cc3)c(F)c2)CC1 | 86.4% | 90.4% | 102% | 102% | 
22 | O=C(O)C1(c2ccc(-c3ccc(Cl)c(Cl)c3)c(F)c2)CC1 |  | 125% |  |  | viability at 24 h, 100 µM [5]: 19.1%
23 | N#CC(F)c1ccc(-c2ccc(F)cc2)c(F)c1 (stereo not given) | 65.3% |  | 84.5% | 69.4% | 
24 | O=C(O)C(F)c1ccc(-c2ccccc2)c(F)c1 (stereo not given) | 81.5% | 91.8% | 92.7% | 98.7% | 
25 | CC1=C(CC(=O)O)c2cc(F)ccc2/C1=C\c1ccc([S+](C)[O-])cc1 (stereo not given) | 85.7% | 100% | 104% |  | Activity (N2a [10]): Active; inhibition (N2a [11]): Active; Activity (N2a [12]): Active
26 | O=C(O)CC1=C/C(=C/c2ccc(SC(F)(F)F)cc2)c2ccc(F)cc21 | 1.7% | 99.4% | 104% |  | 
27 | O=C(OCCO[N+](=O)[O-])C1(c2ccc(-c3ccc(C(F)(F)F)cc3)c(F)c2)CC1 |  |  |  |  | level, % of control at 100 µM (RAW264.7 [4]): 42.8%; viability at 24 h, 100 µM [5]: 128%
28 | NC(=O)C(F)(F)c1ccc(-c2ccc(F)cc2)c(F)c1 | 84.1% | 109% | 98.8% | 95.9% | 
29 | O=C(O)CC1=C/C(=C/c2ccc(C(F)(F)F)cc2)c2ccc(F)cc21 | 29.2% | 91% | 100% |  | 
30 | N#CC(F)(F)c1ccc(-c2ccc(F)cc2)c(F)c1 | 75.7% | 125% | 98.2% | 98.2% | 
31 | COc1ccc2c(c1)c(CC(=O)NCCc1cccnc1)c(C)n2C(=O)c1ccc(Cl)cc1 | 100% | 135% | 95.6% |  | 
32 | COc1ccc2c(c1)c(CNCCO)c(C)n2C(=O)c1ccc(Cl)cc1 | 52.5% | 118% | 100% |  | 
33 | NC(=O)C(F)c1ccc(-c2ccccc2)c(F)c1 (stereo not given) |  | 101% |  | 103% | 
34 | CCC(C#N)(CC)c1ccc(-c2ccccc2)c(F)c1 |  | 125% |  | 97.3% | 
35 | NC(=O)C(F)(F)c1ccc(-c2ccccc2)c(F)c1 | 82.2% | 115% | 100% | 102% | 

Source: ChEMBL document CHEMBL1765072, “Inhibition of amyloidogenesis by nonsteroidal anti-inflammatory drugs and their hybrid nitrates” (J Med Chem, 2011)
